Assay results as given in ChEMBL document CHEMBL4257543, “Structural optimization and antibacterial evaluation of rhodomyrtosone B analogues against MRSA strains” (Medchemcomm, 2018).
≈ marks a conversion by molar mass, not a printed value. Calls of active or inactive are those of the source. No cut-off for these calls is given here.

Assays:
[1] = tested on: Staphylococcus aureus; assay: Antibacterial activity against Staphylococcus aureus CMCC 26003 by micro dilution susceptibility test; format: functional
Outline: (§1)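 Microbroth dilution MIC in Mueller–Hinton broth following CLSI guidelines, vancomycin as positive control; resazurin added as visible growth indicator. Assays run at least in triplicate.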

[2] = tested on: Shigella dysenteriae; assay: Antibacterial activity against Shigella dysenteriae CMCC 51252 by micro dilution susceptibility test; format: functional; outline: as §1
[3] = tested on: Staphylococcus aureus; assay: Antibacterial activity against methicillin-resistant Staphylococcus aureus N315 by micro dilution susceptibility test; format: functional; outline: as §1
[4] = tested on: Enterococcus faecalis; assay: Antibacterial activity against Enterococcus faecalis ATCC 29212 by micro dilution susceptibility test; format: functional
Outline: (§2)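 Microbroth dilution MIC in Mueller–Hinton broth following CLSI guidelines, with vancomycin as positive control; assays run at least in triplicate.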

[5] = tested on: Staphylococcus aureus; assay: Antibacterial activity against methicillin-resistant Staphylococcus aureus JCSC 2172 by micro dilution susceptibility test; format: functional; outline: as §1
[6] = tested on: Cutibacterium acnes; assay: Antibacterial activity against Propionicibacterium acnes ATCC 6919 by micro dilution susceptibility test; format: functional
Outline: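 Microbroth dilution MIC in Mueller–Hinton broth following CLSI guidelines; […]; resazurin added as visible growth indicator; vancomycin positive control; at least triplicate.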

[7] = tested on: Enterococcus faecium; assay: Antibacterial activity against vancomycin-resistant Enterococcus faecium by micro dilution susceptibility test; format: functional; outline: as §1
[8] = tested on: Staphylococcus aureus; assay: Antibacterial activity against methicillin-resistant Staphylococcus aureus JCSC 3063 by micro dilution susceptibility test; format: functional; outline: as §1
[9] = tested on: Staphylococcus aureus; assay: Antibacterial activity against methicillin-resistant Staphylococcus aureus JCSC 4469 by micro dilution susceptibility test; format: functional; outline: as §1
[10] = tested on: Staphylococcus aureus; assay: Antibacterial activity against Staphylococcus aureus ATCC 6538 by micro dilution susceptibility test; format: functional; outline: as §1
[11] = tested on: Staphylococcus aureus; assay: Antibacterial activity against methicillin-resistant Staphylococcus aureus JCSC 4744 by micro dilution susceptibility test; format: functional; outline: as §1
[12] = tested on: Staphylococcus aureus; assay: Antibacterial activity against methicillin-resistant Staphylococcus aureus JCSC 4788 by micro dilution susceptibility test; format: functional; outline: as §1
[13] = tested on: Paenibacillus polymyxa; assay: Antibacterial activity against Bacillus polymyxa ATCC 842 by micro dilution susceptibility test; format: functional; outline: as §2
[14] = tested on: Escherichia coli; assay: Antibacterial activity against Escherichia coli ATCC 8739 by micro dilution susceptibility test; format: functional; outline: as §2
[15] = tested on: Staphylococcus epidermidis; assay: Antibacterial activity against Staphylococcus epidermidis ATCC 12228 by micro dilution susceptibility test; format: functional; outline: as §2
[16] = tested on: Salmonella typhi; assay: Antibacterial activity against Salmonella typhi CMCC 44102 by micro dilution susceptibility test; format: functional, Salmonella enterica subsp. enterica serovar Typhi; conditions: Salmonella enterica; outline: as §1
[17] = tested on: Staphylococcus aureus; assay: Antibacterial activity against methicillin-resistant Staphylococcus aureus NCTC 10442 by micro dilution susceptibility test; format: functional; outline: as §1
[18] = tested on: Bacillus cereus; assay: Antibacterial activity against Bacillus cereus ATCC 10876 by micro dilution susceptibility test; format: functional; outline: as §2
[19] = tested on: Candida albicans; assay: Antibacterial activity against Candida albicans ATCC 10231 by micro dilution susceptibility test; format: functional; outline: as §2
[20] = tested on: Staphylococcus aureus; assay: Antibacterial activity against methicillin-resistant Staphylococcus aureus 85/2082 by micro dilution susceptibility test; format: functional; outline: as §1
[21] = tested on: Staphylococcus aureus; assay: Antibacterial activity against Staphylococcus aureus ATCC 29213 by micro dilution susceptibility test; format: functional; outline: as §1
[22] = tested on: Paenibacillus polymyxa; assay: Antibacterial activity against Bacillus polymyxa GIM 1.467 by micro dilution susceptibility test; format: functional; outline: as §2
[23] = tested on: Staphylococcus aureus; assay: Antibacterial activity against methicillin-resistant Staphylococcus aureus JCSC 4788 in Balb/c mouse skin infection model assessed as reduction in skin ulcer formation at 40 ug administered as single dose via intradermal route measured 3 to 8 days post-infection; format: functional, organism-based
Outline: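 Female BALB/c mice (18–20 g) injected intradermally in abdominal skin with 0.1 mL of MRSA JCSC 4788 (1×10^8 CFU) mixed with a single 40 μg dose in DMSO; DMSO-vehicle controls. Body weight and lesion size recorded daily for 11 days, ulcers imaged at 3 and 8 days; n = 6, mean ± SD.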

[24] = tested on: Staphylococcus aureus; assay: Induction of membrane disruption in methicillin-resistant Staphylococcus aureus JCSC 4788 assessed as increase in fluorescence intensity at 0.25 to 8 ug/ml measured after 3 hrs by SYTOX green dye based fluorescence assay; format: functional, organism-based
Outline: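 Exponential-phase MRSA JCSC 4788 washed and set to OD620 0.4 in 0.85% NaCl, exposed to serial compound concentrations for 3 h, then 3 μM SYTOX Green for 20 min. Fluorescence read at ex 504/em 523 nm with melittin as positive control and vancomycin as comparator; mean ± SD, n = 3.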

CC(C)CC(=O)c1c(O)cc(O)c2c1OC1=C(C(=O)C(C)(C)C(=O)C1(C)C)C2CC(C)C (stereo unspecified)
MIC [1]: 0.5 µg/mL (≈ 1.13 µM) | MIC [2]: > 32 µg/mL | MIC [3]: 1 µg/mL (≈ 2.26 µM) | MIC [4]: 1 µg/mL (≈ 2.26 µM) | MIC [5]: 0.5 µg/mL (≈ 1.13 µM) | MIC [6]: 0.5 µg/mL (≈ 1.13 µM) | MIC [7]: 2 µg/mL (≈ 4.52 µM) | MIC [8]: 0.5 µg/mL (≈ 1.13 µM) | MIC [9]: 0.5 µg/mL (≈ 1.13 µM) | MIC [10]: 0.5 to 1 µg/mL (≈ 1.13 to 2.26 µM) | MIC [11]: 0.5 µg/mL (≈ 1.13 µM) | MIC [12]: 1 µg/mL (≈ 2.26 µM) | MIC [13]: > 32 µg/mL | MIC [14]: > 32 µg/mL | MIC [15]: 1 µg/mL (≈ 2.26 µM) | MIC [16]: > 32 µg/mL | MIC [17]: 1 µg/mL (≈ 2.26 µM) | MIC [18]: 0.5 µg/mL (≈ 1.13 µM) | MIC [19]: > 32 µg/mL | MIC [20]: 1 µg/mL (≈ 2.26 µM) | MIC [21]: 1 µg/mL (≈ 2.26 µM) | MIC [22]: > 32 µg/mL

CCCCCCCCCCC(=O)c1c(O)cc(O)c2c1OC1=C(C(=O)C(C)(C)C(=O)C1(C)C)C2CC(C)C (stereo unspecified)
MIC [10]: 1 µg/mL (≈ 1.9 µM) | MIC [12]: 1 µg/mL (≈ 1.9 µM)

CC(C)CC1C2=C(Oc3cc(O)cc(O)c31)C(C)(C)C(=O)C(C)(C)C2=O (stereo unspecified)
MIC [10]: > 256 µg/mL | MIC [12]: 256 µg/mL (≈ 714 µM)

CCCCCC(=O)c1c(O)cc(O)c2c1OC1=C(C(=O)C(C)(C)C(=O)C1(C)C)C2CC(C)C (stereo unspecified)
MIC [10]: 0.5 µg/mL (≈ 1.1 µM) | MIC [12]: 0.5 µg/mL (≈ 1.1 µM)

CCCC(=O)c1c(O)cc(O)c2c1OC1=C(C(=O)C(C)(C)C(=O)C1(C)C)C2CC(C)C (stereo unspecified)
MIC [10]: 2 µg/mL (≈ 4.67 µM) | MIC [12]: 2 µg/mL (≈ 4.67 µM)

CN[C@H](CC(C)C)C(=O)N[C@H]1C(=O)N[C@@H](CC(N)=O)C(=O)N[C@H]2C(=O)N[C@H]3C(=O)N[C@H](C(=O)N[C@H](C(=O)O)c4cc(O)cc(O)c4-c4cc3ccc4O)[C@H](O)c3ccc(c(Cl)c3)Oc3cc2cc(c3O[C@@H]2O[C@H](CO)[C@@H](O)[C@H](O)[C@H]2O[C@H]2C[C@](C)(N)[C@H](O)[C@H](C)O2)Oc2ccc(cc2Cl)[C@H]1O [VANCOMYCIN]
Activity [23]: Active | Activity [24]: inactive | MIC [2]: > 32 µg/mL | MIC [4]: 0.5 µg/mL (≈ 0.345 µM) | MIC [6]: 0.5 µg/mL (≈ 0.345 µM) | MIC [7]: > 32 µg/mL | MIC [10]: 0.5 to 1 µg/mL (≈ 0.345 to 0.69 µM) | MIC [13]: > 32 µg/mL | MIC [14]: > 32 µg/mL | MIC [15]: 0.5 µg/mL (≈ 0.345 µM) | MIC [16]: > 32 µg/mL | MIC [18]: 0.5 µg/mL (≈ 0.345 µM) | MIC [19]: > 32 µg/mL | MIC [22]: > 32 µg/mL

CC(=O)c1c(O)cc(O)c2c1OC1=C(C(=O)C(C)(C)C(=O)C1(C)C)C2CC(C)C (stereo unspecified)
MIC [10]: 4 µg/mL (≈ 9.99 µM) | MIC [12]: 4 µg/mL (≈ 9.99 µM)

CC(C)CC1C2=C(Oc3c(C(=O)C4CCCCC4)c(O)cc(O)c31)C(C)(C)C(=O)C(C)(C)C2=O (stereo unspecified)
MIC [10]: 2 µg/mL (≈ 4.27 µM) | MIC [12]: 4 µg/mL (≈ 8.54 µM)

CCCCCCC(=O)c1c(O)cc(O)c2c1OC1=C(C(=O)C(C)(C)C(=O)C1(C)C)C2CC(C)C (stereo unspecified)
MIC [10]: 0.25 µg/mL (≈ 0.531 µM) | MIC [12]: 0.5 µg/mL (≈ 1.06 µM)

CCCCCCCCC(=O)c1c(O)cc(O)c2c1OC1=C(C(=O)C(C)(C)C(=O)C1(C)C)C2CC(C)C (stereo unspecified)
MIC [10]: 0.25 µg/mL (≈ 0.501 µM) | MIC [12]: 0.5 µg/mL (≈ 1 µM)

CC(C)CC1C2=C(Oc3c(C(=O)C(C)C)c(O)cc(O)c31)C(C)(C)C(=O)C(C)(C)C2=O (stereo unspecified)
MIC [10]: 4 µg/mL (≈ 9.33 µM) | MIC [12]: 4 µg/mL (≈ 9.33 µM)

CCCCCCCCCCCCCC(=O)c1c(O)cc(O)c2c1OC1=C(C(=O)C(C)(C)C(=O)C1(C)C)C2CC(C)C (stereo unspecified)
MIC [10]: 128 µg/mL (≈ 225 µM) | MIC [12]: 256 µg/mL (≈ 450 µM)
